# Compound activity from PubChem BioAssay.
# HCT116 PTEN-null – growth suppression of PTEN-null HCT116, primary screen, cell-based, CellTiter-Glo; HCT116 PTEN-null viability, 60 h; stronger effect = lower value; viability, % at 10 µM; 140,000 tested, 1.2% active; AID 827, 2007;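 active = viability at or below a set limit, 4 SD under the median of all tested compounds, cut at about 3.7% in these data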;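 note: PTEN knockout HCT116 line with beta catenin targeted HCT116 as companion control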
# Autophagy mod – autophagy modulators in MEF cells, primary screen, imaging, high-content, MEF GFP-LC3 | AID 463193, 2010 | calls only at 10 µM (by protocol) | 190,000 tested, 0.98% active | MEF GFP-LC3 puncta imaging; test concentration mostly 10 µM;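 active = percentage of spot-positive cells more than 3 SD above its plate mean, without a fluorescence outlier flag or 80% toxicity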;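 note: spot-positive cell cutoff set from DMSO-treated cells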
# Lmaj promast – Leishmania major promastigote growth inhibition, primary screen; 200,000 tested, 9% active; inhibition, % at 10 µM; Leishmania major promastigotes, resazurin fluorescence viability; in the data active = inhibition above about 50%;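 note: promastigotes grown with compound for 44 hours at 28 °C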
# bCat KO growth – primary screen for growth suppressors in beta-catenin knockout HCT116 cells (colon tumor, human). viability, % at 10 µM. 140,000 tested, 1.5% active. HCT116 beta-catenin knockout viability, CellTiter-Glo, 60 h; stronger effect = lower value;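 active = viability at or under a set limit, the compound median less 4 SD, cut at about 6% in these data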;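 note: 0% = Hyamine 1622 control at 20 µM and 100% = untreated cell control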
# Dynein cargo inh – inhibitors of GR-EGFP nuclear translocation, primary screen, dynein cargo transport inhibitor project, imaging, high-content, 3617.4 mouse cells | test concentration mostly 20 µM; stimulated with dexamethasone, 1 µM; stronger effect = lower value | 220,000 tested, 0.47% active | AID 1381, 2008 | z-score, hits read low;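 active = plate z-score of nuclear minus cytoplasmic receptor signal below a set negative limit, without overly bright fluorescence or cell loss, cut at about -3.5 in these data, passing the limit was not always enough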;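 note: z-score of nuclear minus cytoplasmic ring GR-EGFP intensity difference per well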
#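 Schedule: 48 h induction, then 1 h compound, then 30 min agonist, 37 °C. Buffer or medium: tetracycline-free induction medium containing charcoal-stripped FBS. Reagent: 1.0 µM final dexamethasone stimulus. Evaluation: nuclear versus cytoplasmic GR-EGFP signal, averaged per well. Signal: high-content fluorescence imaging after fixation.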
# Active calls of the source: *; i = inactive; · = no result shown; + = active, no number. A selection: hits, their analogues and other compounds. The true share with any hit is near 9.2%.
SMILES,HCT116 PTEN-null,Autophagy mod,Lmaj promast,bCat KO growth,Dynein cargo inh
CC1CCN(C(=O)CN2C(=O)C(=O)c3ccccc32)CC1,90,+,-15,93,0.75
C/C(=N\NC(=O)COc1ccc(C)cc1Br)c1cc([N+](=O)[O-])cs1,·,i,59*,·,-1.4
CCC(CO)NC1=C([N+](=O)[O-])C(=O)CC(C)(C)C1 (centres undefined),95,i,-2,94,0.94
COC(=O)C/C=N/N=C1/NC(=O)/C(=C/C(=O)O)S1,·,·,·,·,-0.73
Cc1ccc(S(=O)(=O)c2c(N)n(CCCN(C)C)c3nc4ccccc4nc23)cc1,·,·,·,·,0.46
Cc1ccc(NC(=O)c2ccc3snnc3c2)cc1,·,i,14,·,-0.3
O=C1C2C3C=CC(C4CC34)C2C(=O)N1/N=C/c1ccc(-c2ccc(Cl)cc2[N+](=O)[O-])o1 (centres undefined),97,i,59*,102,-1.2
CCCCN(C)S(=O)(=O)c1ccc(C(=O)Nc2nnc(-c3cccs3)o2)cc1,13,i,99*,15,-1.2
O=C(CC1S/C(=N/N=C/c2c[nH]c3ccc(OCc4ccccc4)cc23)NC1=O)Nc1ccccc1 (centres undefined),101,i,-7,97,0.94
COc1ccc(C2CC(c3ccccc3)=NN2C(=O)COC(=O)c2cnc(Cl)c(Cl)c2)cc1 (centres undefined),64,i,97*,49,-0.34
COc1ccc(S(=O)(=O)N/N=C(/C)c2cccc(NC(=O)c3ccccc3Cl)c2)cc1,82,i,97*,88,-0.12
CCCc1nc2ccc(NC(=O)c3cccs3)cc2c(=O)n1Cc1ccccc1Cl,69,i,50*,72,-0.63
Cc1c(Nc2nc(C(F)(F)F)nc3ccccc23)c(=O)n(-c2ccccc2)n1C,·,i,0,·,0.84
CC1(C)Cc2c(sc3c2c(=O)n(-c2cccc(Cl)c2)c(=O)n3CC(N)=O)CO1,·,·,·,·,0.51
O=C(c1ccco1)N1CCN(C(=O)c2cc3c(=O)oc4ccccc4c3s2)CC1,104,+,1,86,-0.56
COC(=O)c1ccc(N2C(=O)c3cc(N4CCOCC4)c([N+](=O)[O-])cc3C2=O)cc1,89,i,-4,91,-0.35
Cc1ccc(Nc2nc(-c3cccnc3)nc3ccccc23)cc1,·,·,·,·,-0.084
COCCCNCCCCOc1ccc(C)cc1[N+](=O)[O-],88,i,99*,85,-0.54
CCn1c2ccccc2c2cc(NC(=O)CSc3nnc(-c4cccc(F)c4)o3)ccc21,32,i,4,32,0.7
O=C(CN1C2=NCCCN2c2ccccc21)c1ccc(Cl)cc1Cl,37,i,100*,46,1.4
COc1ccc(OC)c(/C=N\NC(=O)CSc2nnc(CCCc3ccc(OC)c(C)c3)o2)c1,81,i,5,86,0.41
C[N+]1=C(/C=C/Nc2ccccc2Cl)C(C)(C)c2ccccc21,50,i,98*,28,-0.64
Cc1cc(O)c(/C=N/OCc2ccc(Cl)cc2Cl)c(=O)o1,·,i,-13,·,0.28
CC1(C)C/C(=N\NC(=S)Nc2ccccc2F)c2cc(O)ccc2O1,·,i,80*,·,-0.87
CCCN(Cc1ccccc1)C(=S)Nc1ccc(F)cc1,·,i,1,·,-0.83
SMILES,HCT116 PTEN-null,Autophagy mod,Lmaj promast,bCat KO growth,Dynein cargo inh
CCOc1ccc(C(=O)NCCC2=CCCCC2)cc1OCC,·,i,1,·,-0.18
CC1(c2nnc(-c3ccncc3)o2)CC(c2ccc(F)cc2)=NO1 (centres undefined),·,·,·,·,-0.92
CCSc1nc2c(c(=O)n(C)c(=O)n2C)n1Cc1ccc(Cl)cc1,·,i,4,·,-0.36
COc1cccc(/C=N/NC(=O)C(=O)N2CCCC2)c1O,77,i,53*,72,2
CCn1c(SCC(=O)Nc2cc(S(=O)(=O)N3CCOCC3)ccc2OC)nnc1-c1ccncc1,·,i,-5,·,-0.83
Cc1ccc(C(CC(=O)c2ccco2)SCCO)cc1 (centres undefined),5,i,33,5.5*,-2.1
COC(=O)c1ccc(OCCOc2ccc(C(=O)OC)cc2)cc1,100,i,-1,95,-1
COc1ccc(/C=C/C(=O)c2cc3c(cc2N)OCO3)cc1,·,i,25,·,-0.55
OCC1(CCCc2ccccc2)CCN(Cc2cnc(N3CCOCC3)s2)CC1,·,i,79*,·,-0.27
COc1cccc(NC(C)C(=O)Nc2cc([N+](=O)[O-])ccc2Cl)c1 (centres undefined),·,i,23,·,0.45
O=S(=O)(c1cccc2nsnc12)N1CCN(C/C=C\c2ccccc2)CC1,87,i,94*,84,2.6
CN1CCN(C(=S)c2cn(Cc3ccc(F)cc3)c3ccccc23)CC1,·,i,51*,·,0.3
COc1cccc(CN(C)c2nc(-c3cccs3)nc3ccccc23)c1,56,i,92*,61,0.036
COCC(C)n1c(C)cc(C(=O)CSc2nnnn2-c2ccc(O)cc2)c1C (centres undefined),·,i,73*,·,1.1
Cn1c(=O)c2c(nc(SCC(=O)N3CCCc4ccccc43)n2C)n(C)c1=O,·,i,3,·,-1.6
O=c1c2ccccc2nc(SCc2cc([N+](=O)[O-])cc3c2OCOC3)n1-c1ccccc1,81,i,5,73,0.52
S=C(Nc1ccccc1)Nc1nc2ccccc2n1CCOc1ccccc1,1.2*,i,51*,1.6*,-0.62
O=C(CN1CCN(CC(=O)Nc2ccccc2F)CC1)Nc1ccc2c(c1)OCCO2,·,i,-6,·,-0.082
N/C(=N/OC(=O)c1cccc([N+](=O)[O-])c1)c1cccc([N+](=O)[O-])c1,·,i,-1,·,-0.81
CC(=O)Oc1ccc2ccccc2c1C(NC(=O)Cc1ccccc1)c1ccccc1 (centres undefined),61,i,28,67,0.35
CCOc1ccc(-n2c(SCc3ccc([N+](=O)[O-])cc3)nnc2-c2ccccc2)cc1,90,i,92*,84,-0.94
CC1=C(C)/C(=N\OC(=O)/C=C/c2ccccc2)C=CC1=O,21,i,100*,17,0.054
COc1ccc(C/C(N)=N/OC(=O)c2cccc([N+](=O)[O-])c2)cc1,92,i,63*,99,-0.47
Cc1c2cnn(-c3ccccc3)c(=O)c2c(C)n1CCCC(=O)N1CCN(c2ncccn2)CC1,67,i,-7,68,-0.22
COc1ccc(CC(C)N2CCN(Cc3ccccc3)CC2)c(OC)c1 (centres undefined),66,i,95*,62,-0.21
O=C(Nn1nnnc1Nc1ccccc1)C12CC3CC(CC(C3)C1)C2,86,i,-9,89,0.77
